{"data": "Results of several laboratories", "target": "Protein-tyrosine kinase 6 (PTK6, Homo sapiens, UniProt Q13882)", "note": "Each line is one published result; the experiments were not run side by side."}
{"Compound": "O=c1[nH]c2ccccc2n1C1CCN(Cc2ccc(-c3[nH]c4cc5ncnc5cc4nc3-c3ccccc3)cc2)CC1", "assay": "cell-free assay", "setting": "0.5 µM", "endpoint": "remaining signal", "value": "91.1%"}
{"Compound": "COc1ncccc1-c1cnn2ccc(N3CCN(C(=O)OC(C)C)CC3)nc12", "assay": "binding, competition with immobilised ligand", "setting": "1 µM", "endpoint": "remaining binding", "value": "61%"}
{"Compound": "Cn1cc(-c2cc(F)cc(N3CCn4c(cc5c4CCCC5)C3=O)c2CO)cc(Nc2ccc(N3CCN(C4COC4)CC3)cn2)c1=O", "assay": "enzyme activity, inhibitor", "setting": "0.1 µM", "endpoint": "inhibition", "value": "10%"}
{"Compound": "Cc1nn(C)cc1-c1nc2c(N3CCN(Cc4ccc(Cl)cc4)CC3)c(Cl)cnc2[nH]1", "assay": "binding, competition with immobilised ligand", "setting": "1 µM", "endpoint": "remaining binding", "value": "96%"}
{"Compound": "CC(C)(C)c1cc(C=C(C#N)C#N)cc(Br)c1O", "assay": "enzyme activity, inhibitor", "setting": "0.5 µM", "endpoint": "remaining activity", "value": "91.4%"}
{"Compound": "Cn1cc(-c2cccc(N3CCc4c(sc5c4CC(C)(C)C5)C3=O)c2CO)cc(Nc2ccncn2)c1=O", "assay": "enzyme activity, inhibitor", "setting": "1 µM", "endpoint": "inhibition", "value": "1%"}
{"Compound": "C#Cc1n[nH]c2c(-c3cn([C@@H](C)c4ccccn4)c(=O)[nH]c3=O)cc(F)cc12", "assay": "enzyme activity, inhibitor", "setting": "0.1 µM", "endpoint": "inhibition", "value": "5.5%"}
{"Compound": "Cn1cncc1[C@@](O)(COc1ccc(C#N)cc1-c1ccc(OC(F)(F)F)cc1)c1ccc(C#N)cc1", "assay": "cell-free assay, competition with immobilised ligand", "setting": "1 µM", "endpoint": "remaining binding", "value": "100%"}
{"Compound": "COc1cc(Nc2ncc(F)c(Nc3ccc4c(n3)NC(=O)C(C)(C)O4)n2)cc(OC)c1OC", "assay": "binding", "setting": "10 µM", "endpoint": "inhibition", "value": "82%"}
{"Compound": "C#Cc1n[nH]c2c(-c3cn([C@@H](C)c4ccccc4)c(=O)[nH]c3=O)cc(F)cc12", "assay": "enzyme activity, inhibitor", "setting": "0.1 µM", "endpoint": "inhibition", "value": "9.4%"}
